# Assay results from ChEMBL document CHEMBL1149790, “Synthesis of some novel thiourea derivatives obtained from 5-[(4-aminophenoxy)methyl]-4-alkyl/aryl-2,4-dihydro-3H-1,2,4-triazole-3-thiones and evaluation as antiviral/anti-HIV and anti-tuberculosis agents” (Eur J Med Chem, 2008).
# Calls of active or inactive are those of the source. The calls are words filed in the database; no cut-off is given here.
# Key:
# [1] = tested on: Human immunodeficiency virus 1; experiment: Antiviral activity against HIV1 3B in human MT4 cells assessed as protection against virus-induced cytopathogenicity by MTT assay; format: functional, organism-based; set-up: Activity: concentration or dose not given beside the values; conditions: for IC50: Human immunodeficiency virus 1, 3B, MT4
# Summary of the method: (§1)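 MT-4 cells at 6 × 10⁵ cells/ml infected with HIV-1 IIIB or HIV-2 ROD at 100–300 CCID50; compounds in serial five-fold dilutions, triplicate mock- and virus-infected wells. MTT viability read at 540 and 690 nm after 5 days, median OD of three wells; EC50 = 50% protection from viral cytopathic effect.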
# [2] = tested on: Human immunodeficiency virus 2; experiment: Antiviral activity against HIV2 ROD in human MT4 cells assessed as protection against virus-induced cytopathogenicity by MTT assay; format: functional, organism-based; set-up: Activity: concentration or dose not given beside the values; conditions: for IC50: Human immunodeficiency virus 2, ROD, MT4; summary of the method: as §1
# [3] = Cytotoxicity against human MT4 cells by MTT assay; format: cell-based
# Summary of the method: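 Mock-infected MT-4 cells (6 × 10⁵ cells/ml) with serial five-fold compound dilutions in triplicate; MTT reduction read at 540 and 690 nm after 5 days, median OD of three wells; CC50 = concentration reducing OD540 of mock-infected control by 50%.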
# [4] = Cytotoxicity against human HeLa cells; format: cell-based
# Summary of the method: (§2)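 Uninfected cell cultures exposed to test compounds alongside antiviral assays; minimum cytotoxic concentration (MCC) = concentration causing a microscopically detectable alteration of cell morphology.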
# [5] = tested on: Vesicular stomatitis virus; experiment: Antiviral activity against vesicular stomatitis virus in human HeLa cells assessed as inhibition of virus-induced cytopathogenicity; format: functional
# Summary of the method: (§3)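 Confluent cell monolayers (E6SM, HEL, HeLa or Vero, per line) inoculated with 100 CCID50 virus; 1 h adsorption, residual virus removed, then incubated with compound at 400, 200, 100 … µg/ml. Cytopathicity scored once complete in untreated virus controls; MIC = concentration inhibiting virus-induced cytopathicity.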
# Coxsackievirus B4 [6] = experiment: Antiviral activity against Coxsackie virus B4 in human HeLa cells assessed as inhibition of virus-induced cytopathogenicity; format: functional; conditions: Enterovirus B; summary of the method: as §3
# [7] = tested on: Respiratory syncytial virus; experiment: Antiviral activity against respiratory syncytial virus in human HeLa cells assessed as inhibition of virus-induced cytopathogenicity; format: functional; summary of the method: as §3
# [8] = Cytotoxicity against human E6SM cells; format: cell-based; conditions: E6SM cells; summary of the method: as §2
# [9] = Cytotoxicity against human HEL cells assessed as alteration of cell morphology; format: cell-based; summary of the method: as §2
# Human alphaherpesvirus 1 [10] = experiment: Antiviral activity against HSV1 KOS in human E6SM cells assessed as reduction of virus-induced cytopathogenicity; format: functional; conditions: Human alphaherpesvirus 1, KOS; summary of the method: as §3
# Human alphaherpesvirus 1 [11] = experiment: Antiviral activity against HSV1 KOS in human HEL cells assessed as reduction of virus-induced cytopathogenicity; format: functional; conditions: Human alphaherpesvirus 1, KOS; summary of the method: as §3
# Human alphaherpesvirus 2 [12] = experiment: Antiviral activity against HSV2 G in human E6SM cells assessed as reduction of virus-induced cytopathogenicity; format: functional; conditions: Human alphaherpesvirus 2, G; summary of the method: as §3
# Human alphaherpesvirus 2 [13] = experiment: Antiviral activity against HSV2 G in human HEL cells assessed as reduction of virus-induced cytopathogenicity; format: functional; conditions: Human alphaherpesvirus 2, G; summary of the method: as §3
# [14] = tested on: Vesicular stomatitis virus; experiment: Antiviral activity against in Vesicular stomatitis virus in human E6SM cells assessed as reduction of virus-induced cytopathogenicity; format: functional; summary of the method: as §3
# [15] = tested on: Vesicular stomatitis virus; experiment: Antiviral activity against in Vesicular stomatitis virus in human HEL cells assessed as reduction of virus-induced cytopathogenicity; format: functional; summary of the method: as §3
# Human alphaherpesvirus 1 [16] = experiment: Antiviral activity against thymidine kinase deficient and acyclovir resistant HSV1 KOS in human E6SM cells assessed as reduction of virus-induced cytopathogenicity; format: functional; conditions: Human alphaherpesvirus 1, KOS; summary of the method: as §3
# Human alphaherpesvirus 1 [17] = experiment: Antiviral activity against thymidine kinase deficient and acyclovir resistant HSV1 KOS in human HEL cells assessed as reduction of virus-induced cytopathogenicity; format: functional; conditions: Human alphaherpesvirus 1, KOS; summary of the method: as §3
# Vero = experiment: Cytotoxicity against african green monkey Vero cells; format: cell-based; conditions: chlorocebus sabaeus; summary of the method: as §2
# Coxsackievirus B4 [18] = experiment: Antiviral activity against Coxsackie virus B4 in african green monkey Vero cells assessed as reduction of virus-induced cytopathogenicity; format: functional; conditions: Enterovirus B; summary of the method: as §3
# Punta Toro virus = experiment: Antiviral activity against Punta Toro virus in african green monkey Vero cells assessed as reduction of virus-induced cytopathogenicity; format: functional; summary of the method: as §3
# Human betaherpesvirus 5 [19] = experiment: Antiviral activity against human cytomegalovirus AD169 infected HEL cells assessed as reduction in virus plaque formation; format: functional, organism-based; conditions: Human betaherpesvirus 5, AD169, HEL
# Human betaherpesvirus 5 [20] = experiment: Antiviral activity against human cytomegalovirus Davis infected HEL cells assessed as reduction in virus plaque formation; format: functional, organism-based; conditions: Human betaherpesvirus 5, Davis
# Human alphaherpesvirus 3 [21] = experiment: Antiviral activity against TK+ VZV OKA infected HEL cells assessed as reduction in virus plaque formation; format: functional, organism-based; conditions: Human alphaherpesvirus 3, OKA
# Human alphaherpesvirus 3 [22] = experiment: Antiviral activity against TK- VZV 07/1 infected HEL cells assessed as reduction in virus plaque formation; format: functional, organism-based; conditions: Human alphaherpesvirus 3, 07/1, HEL
# [23] = tested on: Mycobacterium tuberculosis; experiment: Antitubercular activity against Mycobacterium tuberculosis H37Rv at 6.25 ug/ml by MABA assay; format: functional
# Human respirovirus 3 = experiment: Antiviral activity against Parainfluenza 3 virus in african green monkey Vero cells assessed as reduction of virus-induced cytopathogenicity; format: functional; summary of the method: as §3
# [24] = tested on: Mammalian orthoreovirus 1; experiment: Antiviral activity against Reo virus 1 in african green monkey Vero cells assessed as reduction of virus-induced cytopathogenicity; format: functional; summary of the method: as §3
# Sindbis virus = experiment: Antiviral activity against Sindbis virus in african green monkey Vero cells assessed as reduction of virus-induced cytopathogenicity; format: functional; summary of the method: as §3
# [25] = Cytotoxicity against human HEL cells assessed as reduction of cell growth; format: cell-based
# Summary of the method: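 HEL cells; CC50 = compound concentration reducing cell growth by 50%.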
Compound,Activity [1],IC50 [1],Activity [2],IC50 [2],CC50 [3],MCC [4],MIC [5],MIC (Coxsackievirus B4 [6]),MIC [7],MCC [8],MCC [9],MIC (Human alphaherpesvirus 1 [10]),MIC (Human alphaherpesvirus 1 [11]),MIC (Human alphaherpesvirus 2 [12]),MIC (Human alphaherpesvirus 2 [13]),MIC [14],MIC [15],MIC (Human alphaherpesvirus 1 [16]),MIC (Human alphaherpesvirus 1 [17]),Activity (Vero),further results
C=CCNC(=S)Nc1ccc(OCc2n[nH]c(=S)n2CC)cc1,3%,> 72.3 mg/L,2%,> 71.4 mg/L,75.9 mg/L,400 µg/mL,> 80 mg/L,> 80 mg/L,> 80 mg/L,> 400 µg/mL,> 400 µg/mL,> 400 mg/L,> 400 mg/L,240 mg/L,240 mg/L,> 400 mg/L,> 400 mg/L,240 mg/L,240 mg/L,400 µg/mL,MIC (Coxsackievirus B4 [18]): 48 mg/L; MIC (Punta Toro virus): > 80 mg/L; EC50 (Human betaherpesvirus 5 [19]): 45 mg/L; EC50 (Human betaherpesvirus 5 [20]): 45 mg/L; EC50 (Human alphaherpesvirus 3 [21]): 41 mg/L; EC50 (Human alphaherpesvirus 3 [22]): 42 mg/L; inhibition at 6.25 µg/mL [23]: 75%; MIC (Human respirovirus 3): > 80 mg/L; MIC [24]: > 80 mg/L; MIC (Sindbis virus): 48 mg/L; CC50 [25]: > 50 mg/L
CCn1c(COc2ccc(NC(=S)Nc3ccccc3)cc2)n[nH]c1=S,26.5%,> 27.2 mg/L,25.5%,> 31.4 mg/L,31.9 mg/L,400 µg/mL,80 mg/L,> 80 mg/L,> 80 mg/L,400 µg/mL,400 µg/mL,> 80 mg/L,> 80 mg/L,> 80 mg/L,> 80 mg/L,> 80 mg/L,> 80 mg/L,> 80 mg/L,> 80 mg/L,>= 80 ug ml-1,MIC (Coxsackievirus B4 [18]): 48 mg/L; MIC (Punta Toro virus): > 80 mg/L; EC50 (Human betaherpesvirus 5 [19]): 41 mg/L; EC50 (Human betaherpesvirus 5 [20]): 37 mg/L; EC50 (Human alphaherpesvirus 3 [21]): 29 mg/L; EC50 (Human alphaherpesvirus 3 [22]): 34 mg/L; inhibition at 6.25 µg/mL [23]: 76%; MIC (Human respirovirus 3): > 80 mg/L; MIC [24]: > 80 mg/L; MIC (Sindbis virus): > 80 mg/L; CC50 [25]: > 50 mg/L
C=CCn1c(COc2ccc(NC(=S)NCC)cc2)n[nH]c1=S,4%,> 76.5 mg/L,2.5%,> 86.2 mg/L,90 mg/L,400 µg/mL,> 80 mg/L,> 80 mg/L,> 80 mg/L,> 400 µg/mL,> 400 µg/mL,> 400 mg/L,> 400 mg/L,> 400 mg/L,> 400 mg/L,> 400 mg/L,> 400 mg/L,> 400 mg/L,> 400 mg/L,400 µg/mL,MIC (Coxsackievirus B4 [18]): 80 mg/L; MIC (Punta Toro virus): > 80 mg/L; EC50 (Human betaherpesvirus 5 [19]): > 100 mg/L; EC50 (Human betaherpesvirus 5 [20]): > 100 mg/L; EC50 (Human alphaherpesvirus 3 [21]): 64 mg/L; EC50 (Human alphaherpesvirus 3 [22]): 64 mg/L; Activity [23]: inactive; MIC (Human respirovirus 3): > 80 mg/L; MIC [24]: > 80 mg/L; MIC (Sindbis virus): > 80 mg/L; CC50 [25]: > 50 mg/L
Nc1ccc(OCc2n[nH]c(=S)n2-c2ccccc2)cc1,2%,> 125 mg/L,2.5%,> 125 mg/L,> 125 mg/L,> 400 µg/mL,> 400 mg/L,> 400 mg/L,> 400 mg/L,> 400 µg/mL,> 400 µg/mL,> 400 mg/L,> 400 mg/L,240 mg/L,240 mg/L,> 400 mg/L,> 400 mg/L,> 400 mg/L,> 400 mg/L,400 µg/mL,MIC (Coxsackievirus B4 [18]): 48 mg/L; MIC (Punta Toro virus): > 80 mg/L; EC50 (Human betaherpesvirus 5 [19]): > 100 mg/L; EC50 (Human betaherpesvirus 5 [20]): > 100 mg/L; EC50 (Human alphaherpesvirus 3 [21]): > 100 mg/L; EC50 (Human alphaherpesvirus 3 [22]): > 100 mg/L; Activity [23]: inactive; MIC (Human respirovirus 3): > 80 mg/L; MIC [24]: > 80 mg/L; MIC (Sindbis virus): > 80 mg/L; CC50 [25]: > 50 mg/L
